pEC50, pIC50, pKi: −log10 of the molar value.
Tests used:
Cavia porcellus [1] = organism: Cavia porcellus; assay: Tested for agonist or antagonist properties in guinea pig ileum by (GPI) assay.
[2] = molecular target: T1, Kappa-type opioid receptor (Homo sapiens, UniProt P41145); assay: Binding affinity towards cloned human Opioid receptor kappa 1 in CHO cell membranes.; format: cell-based
[3] = molecular target: T2, Delta-type opioid receptor (Homo sapiens, UniProt P41143); assay: (§1) Binding affinity towards cloned human Opioid receptor delta 1 in CHO cell membranes.; format: cell-based
T2 sequence (P41143 whole entry): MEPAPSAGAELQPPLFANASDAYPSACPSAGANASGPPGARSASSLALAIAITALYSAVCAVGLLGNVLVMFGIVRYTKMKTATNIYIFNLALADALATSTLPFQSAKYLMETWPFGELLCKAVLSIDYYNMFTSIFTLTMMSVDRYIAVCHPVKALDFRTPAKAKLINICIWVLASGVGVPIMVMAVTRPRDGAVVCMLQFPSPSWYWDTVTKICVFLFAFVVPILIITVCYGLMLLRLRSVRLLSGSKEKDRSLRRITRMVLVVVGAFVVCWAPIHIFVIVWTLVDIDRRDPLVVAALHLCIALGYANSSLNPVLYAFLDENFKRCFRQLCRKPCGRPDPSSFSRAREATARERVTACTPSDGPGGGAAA
How it was run: (§2)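 Membranes from CHO cells stably expressing cloned human µ, δ or κ receptors in 50 mM Tris-HCl pH 7.8 with EGTA, MgCl2 and protease inhibitors. 50-100 µg protein with 1.0 nM [3H]diprenorphine, 60 min at room temperature. Filtered on PEI/BSA-treated GF/B and counted by scintillation. Nonspecific binding with 10 µM naloxone. Four-parameter one-site fit, Ki by Cheng-Prusoff.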

Mu-type opioid receptor = Mu-type opioid receptor (Homo sapiens, UniProt P35372); assay: Binding affinity towards cloned human Opioid receptor mu 1 in CHO cell membranes.; format: cell-based; how it was run: as §2
Mu-type opioid receptor, sequence (P35372 whole entry): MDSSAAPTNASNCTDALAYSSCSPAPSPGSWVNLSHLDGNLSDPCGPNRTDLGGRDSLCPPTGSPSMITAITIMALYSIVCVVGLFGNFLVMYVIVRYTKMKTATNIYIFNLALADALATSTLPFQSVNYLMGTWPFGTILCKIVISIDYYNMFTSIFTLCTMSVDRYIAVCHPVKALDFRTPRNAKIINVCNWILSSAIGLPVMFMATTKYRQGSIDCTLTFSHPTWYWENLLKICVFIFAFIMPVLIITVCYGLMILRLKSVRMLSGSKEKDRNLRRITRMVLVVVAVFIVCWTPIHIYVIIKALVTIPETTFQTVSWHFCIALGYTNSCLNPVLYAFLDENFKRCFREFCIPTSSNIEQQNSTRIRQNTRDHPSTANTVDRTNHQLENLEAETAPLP

[4] = Antagonist activity determined in the [35S]GTP-gamma-S, binding assay relative to 50 nM U50,488; format: functional
[5] = molecular target: T1, Kappa-type opioid receptor; assay: Binding affinity of Opioid receptor kappa 1 to cloned human opioid receptor in CHO cell membrane.; format: cell-based; how it was run: as §2
[6] = molecular target: T2, Delta-type opioid receptor; assay: as §1; format: cell-based; remark: listed apart in the source
How it was run: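 Membranes from CHO cells stably expressing cloned human δ receptor; 50-100 µg protein. […] Nonspecific binding with 10 µM naloxone. Filter-bound counts; Ki via Cheng-Prusoff from a one-site fit.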

[7] = molecular target: T1, Kappa-type opioid receptor; assay: Human kOpioid receptor kappa 1 mediated stimulation of [35S]- GTPgammaS binding in CHO cells (Agonist potency).; format: cell-based
How it was run: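 Human κ-CHO membranes (50-150 µg) with 80-100 pM [35S]GTPγS, 30 µM GDP and 100 mM NaCl in Tris-HCl pH 7.8; 1 h at 30 °C, then filtration and counting. EC50 from a nonlinear fit of an agonist concentration series. Maximal response at 10 µM expressed relative to U50,488 (100%).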

Cavia porcellus [8] = organism: Cavia porcellus; assay: Tested for antagonist activity in guinea pig ileum by (GPI) assay.; format: functional, organism-based
How it was run: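 Electrically evoked contractions of guinea pig ileum. Ke calculated from IC50 of reference agonist (U50,488 or [D-Ala3]Dyn A(1-11)-NH2), measured with and without a fixed concentration of antagonist.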

[9] = Tested for maximum agonist response at concentration 10 uM, relative to that with standard agonist U50,488.; format: functional
How it was run: (§3)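 κ-expressing CHO membranes (50-150 µg) in 50 mM Tris HCl pH 7.8 with 80-100 pM [35S]GTPγS, 30 µM GDP, 100 mM NaCl and 5.0 mM MgCl2, 1 h at 30 °C. Filtered and counted. Agonist concentration series gave EC50 by nonlinear regression. Maximal response at 10 µM expressed relative to U50,488 set as 100%.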

[10] = molecular target: T1, Kappa-type opioid receptor; assay: Human Opioid receptor kappa 1 mediated stimulation of [35S]- GTPgammaS binding in CHO cells (Agonist potency).; format: cell-based; how it was run: as §3
Cavia porcellus [11] = organism: Cavia porcellus; assay: Tested for agonist or antagonist properties in guinea pig ileum a (GPI) assay.; format: functional, organism-based
Cavia porcellus [12] = organism: Cavia porcellus; assay: Antagonist activity determined in the guinea pig assay against U50,488 at 1 uM; format: functional
How it was run: (§4)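 Electrically stimulated guinea pig ileum. Antagonist held at a fixed concentration of 1 µM. IC50 of the reference agonist (U50,488 or [D-Ala3]Dyn A(1-11)-NH2, as the line names) was measured with and without antagonist. Ke was calculated from the shift.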

Cavia porcellus [13] = organism: Cavia porcellus; assay: Antagonist activity determined in the guinea pig assay against [D-Ala3] Dyn A (1-11)-NH2 at 1 uM; format: functional; how it was run: as §4
[14] = Antagonist activity determined in the [35S]GTP-gamma-S, binding assay relative to 25 nM [D-Ala3] Dyn A (1-11)-NH2.; format: functional
[15] = molecular target: T1, Kappa-type opioid receptor; assay: Binding affinity at Opioid receptor kappa 1 by to cloned human opioid receptors expressed in CHO cell membranes
How it was run: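 Membranes from CHO cells stably expressing cloned human κ receptor; 50-100 µg protein in 50 mM Tris-HCl pH 7.8 with EGTA, MgCl2 and protease inhibitors. […] Nonspecific binding with 10 µM naloxone. Filtration and scintillation counting; Ki by Cheng-Prusoff.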

T1 sequence (P41145 whole entry): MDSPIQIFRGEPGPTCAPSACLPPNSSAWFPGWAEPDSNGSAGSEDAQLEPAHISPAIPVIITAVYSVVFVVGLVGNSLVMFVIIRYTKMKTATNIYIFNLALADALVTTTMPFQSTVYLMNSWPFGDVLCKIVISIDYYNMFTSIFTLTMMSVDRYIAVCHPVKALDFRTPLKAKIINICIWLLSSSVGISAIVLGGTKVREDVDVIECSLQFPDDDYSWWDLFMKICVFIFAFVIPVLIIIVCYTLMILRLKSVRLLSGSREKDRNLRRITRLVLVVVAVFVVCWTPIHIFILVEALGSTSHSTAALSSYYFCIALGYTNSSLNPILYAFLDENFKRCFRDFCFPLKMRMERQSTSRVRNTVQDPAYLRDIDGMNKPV

CC[C@H](C)[C@H](NC(=O)[C@H](CCCN=C(N)N)NC(=O)[C@H](CCCN=C(N)N)NC(=O)[C@H](CC(C)C)NC(=O)[C@H](Cc1ccccc1)NC(=O)[C@@H](C)NC(=O)CNC(=O)[C@@H](N)Cc1ccc(O)cc1)C(=O)N[C@@H](CCCN=C(N)N)C(=O)N1CCC[C@H]1C(=O)N[C@@H](CCCCN)C(N)=O
pIC50 (Cavia porcellus [1]): 8.62

CC[C@H](C)[C@H](NC(=O)[C@H](CCCNC(=N)N)NC(=O)[C@H](CCCNC(=N)N)NC(=O)[C@H](CC(C)C)NC(=O)[C@H](Cc1ccccc1)NC(=O)CNC(=O)[C@@H]1CCCN1C(=O)[C@@H](N)Cc1ccc(O)cc1)C(=O)N[C@@H](CCCNC(=N)N)C(=O)N1CCC[C@H]1C(=O)N[C@@H](CCCCN)C(N)=O
pKi [2]: 7.03 | pKi [3]: 5.17 | pKi (Mu-type opioid receptor): 5.49 | pIC50 [4]: 6.12

CC[C@@H](C)[C@@H](NC(=O)CNC(=O)[C@@H](N)Cc1ccc(O)cc1)C(=O)N[C@@H](Cc1ccccc1)C(=O)N[C@@H](CC(C)C)C(=O)N[C@@H](CCCN=C(N)N)C(=O)N[C@@H](CCCN=C(N)N)C(=O)N[C@H](C(=O)N[C@@H](CCCN=C(N)N)C(=O)N1CCC[C@H]1C(=O)N[C@@H](CCCCN)C(N)=O)[C@@H](C)CC
pKi [5]: 7.26

CC[C@H](C)[C@H](NC(=O)[C@H](CCCN=C(N)N)NC(=O)[C@H](CCCN=C(N)N)NC(=O)[C@H](CC(C)C)NC(=O)[C@H](Cc1ccccc1)NC(=O)CNC(=O)CNC(=O)[C@@H](N)Cc1ccc(O)cc1)C(=O)N[C@@H](CCCN=C(N)N)C(=O)N1CCC[C@H]1C(=O)N[C@@H](CCCCN)C(N)=O
pKi [2]: 10.13 | pKi [6]: 8.54 | pKi (Mu-type opioid receptor): 8.12 | pEC50 [7]: 9.13 | pIC50 (Cavia porcellus [8]): 9.42 | Max agonist response [9]: 73%

CC[C@H](C)[C@H](NC(=O)[C@H](CCCNC(=N)N)NC(=O)[C@H](CCCNC(=N)N)NC(=O)[C@H](CC(C)C)NC(=O)[C@H](Cc1ccccc1)NC(=O)[C@@H](C)NC(=O)CNC(=O)[C@@H](N)Cc1ccc(O)cc1)C(=O)N[C@@H](CCCNC(=N)N)C(=O)N1CCC[C@H]1C(=O)N[C@@H](CCCCN)C(N)=O
pKi [2]: 9.82 | pKi (Mu-type opioid receptor): 7.17 | pEC50 [10]: 8.21

CCC[C@H](NC(=O)[C@H](Cc1ccccc1)NC(=O)CNC(=O)CNC(=O)[C@H](Cc1ccc(O)cc1)NCc1ccccc1)C(=O)N[C@@H](CCCN=C(N)N)C(=O)N[C@@H](CCCN=C(N)N)C(=O)N[C@H](C(=O)N[C@@H](CCCN=C(N)N)C(=O)N1CCCC1C(=O)N[C@@H](CCCCN)C(N)=O)[C@@H](C)CC (stereo in doubt)
pIC50 (Cavia porcellus [11]): 6.00

CC[C@H](C)[C@H](NC(=O)[C@H](CCCN=C(N)N)NC(=O)[C@H](CCCN=C(N)N)NC(=O)[C@H](CC(C)C)NC(=O)[C@H](Cc1ccccc1)NC(=O)[C@H]1CCCN1C(=O)CNC(=O)[C@@H](N)Cc1ccc(O)cc1)C(=O)N[C@@H](CCCN=C(N)N)C(=O)N1CCC[C@H]1C(=O)N[C@@H](CCCCN)C(N)=O
pKi [2]: 6.80 | pKi [3]: 5.15 | pKi (Mu-type opioid receptor): 5.08 | pIC50 [4]: 5.66

CC[C@H](C)[C@H](NC(=O)[C@H](CCCN=C(N)N)NC(=O)[C@H](CCCN=C(N)N)NC(=O)[C@H](CC(C)C)NC(=O)[C@H](Cc1ccccc1)NC(=O)CNC(=O)[C@H]1CCCN1C(=O)[C@@H](N)Cc1ccc(O)cc1)C(=O)N[C@@H](CCCN=C(N)N)C(=O)N1CCC[C@H]1C(=O)N[C@@H](CCCCN)C(N)=O
pKi [2]: 7.19 | pKi [3]: 5.41 | pKi (Mu-type opioid receptor): 5.77 | pIC50 [4]: 6.03

Oc1ccc2c3c1O[C@H]1c4[nH]c5c(c4C[C@@]4(O)[C@@H](C2)N(CC2CC2)CC[C@]314)C[C@@]1(O)[C@H]2Cc3ccc(O)c4c3[C@@]1(CCN2CC1CC1)[C@H]5O4 [NORBINALTORPHIMINE]
Ke (Cavia porcellus [12]): 0.357 nM | Ke (Cavia porcellus [13]): 0.572 nM | pIC50 [14]: 8.33 | pIC50 [4]: 8.34

CC[C@H](C)[C@H](NC(=O)[C@H](CCCN=C(N)N)NC(=O)[C@H](CCCN=C(N)N)NC(=O)[C@H](CC(C)C)NC(=O)[C@H](Cc1ccccc1)NC(=O)[C@@H]1CCCN1C(=O)CNC(=O)[C@@H](N)Cc1ccc(O)cc1)C(=O)N[C@@H](CCCN=C(N)N)C(=O)N1CCC[C@H]1C(=O)N[C@@H](CCCCN)C(N)=O
pKi [2]: 8.57 | pKi [3]: 5.06 | pKi (Mu-type opioid receptor): 5.24 | pKi [15]: 8.12 | pIC50 [14]: 5.85 | pIC50 [4]: 6.42
